Experimental findings from the array DNA melting data of Ke et al. (doi:10.1101/2024.01.08.574731) are described below.

The nature of series [1]: folding enthalpy; higher = less favourable; fluorescence melt of hairpins on a sequencing array, two-state fit. Particulars: sodium 0.088 M. A digest of the protocol: (§1)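 Bootstrapped two-state fits yielded melting temperature and folding enthalpy for library hairpins. Cy3 fluorescence, with annealed Cy3 and quencher oligos, was imaged on a sequenced MiSeq flow cell in 50 mM Na-HEPES pH 8.0, 25 mM NaCl in 2.5 °C steps up to 60 °C, and normalised to pre-quench Cy3 and to control constructs. Four replicates were combined by inverse variance, and fitted temperatures were raised by 9.35 °C to match UV melts.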

A short description of series [2]: melting temperature; fluorescence melt of hairpins on a sequencing array, two-state fit, raised by 9.35 °C to match UV melts. Particulars: sodium 0.088 M. A digest of the protocol:
as §1

GATCAGCGGTCTGATC ((((((....)))))): the folding enthalpy in series [1] is -32.1 kcal/mol. The Tm in series [2] came out at 49.9 °C.
The like results for GTATGCGAAAGCACCTAC ((((((....)))..))) were, in that order, -5.96 kcal/mol and 22.1 °C.
In the case of GATCTAGCGAAAGCTATC (((..(((....)))))), the folding enthalpy in series [1] is -10.5 kcal/mol. In addition, the Tm in series [2] was 22.8 °C.
The matching figures for GATCTAAACCTAGATC ((((((....)))))): -33.8 kcal/mol and 39.3 °C.
The like results for GCACCGCGAAAGCGTGC (((.(((....)))))) were, in that order, -19 kcal/mol and 63.8 °C.
The matching figures for GAGCACGGAAACGTGTTC ((.((((....)))).)): -26.2 kcal/mol and 51.6 °C.
For GATCCTGGCTAGGATC ((((((....)))))), the folding enthalpy in series [1] is -38.3 kcal/mol. In addition, the Tm in series [2] is 57.5 °C.
The matching figures for GTACCCACGAAAGTGTAC (((..(((....)))))): -11.5 kcal/mol and 26.2 °C.
The matching figures for GCTATCGAAAGATGAGC ((((((....))).))): -27.1 kcal/mol and 37.4 °C.
In the case of GATCTGGCTACAGATC ((((((....)))))), in series [1], the folding enthalpy was -42 kcal/mol. The Tm in series [2] is 59.4 °C.
The matching figures for GCGAGCAATCGC ((((....)))): -23.8 kcal/mol and 62.2 °C.
The like results for GCTACGCGAAAGCATGGC ((.(.((....)).).)) were, in that order, -19.7 kcal/mol and 37 °C.
The like results for GTCGGAGGAAACTCTGAC (((.(((....))).))) were, in that order, -45.4 kcal/mol and 50 °C.
GAGTCACGAAAGTGCTC (((.(((....)))))): the folding enthalpy in series [1] is -23.8 kcal/mol. The Tm in series [2] was found to be 48.6 °C.
The like results for GCGCGGCGAAAGCGACGC (((..((....))..))) were, in that order, -15.2 kcal/mol and 63.2 °C.
The matching figures for CCTCAGAAATGAGG (((((....))))): -19.7 kcal/mol and 45.2 °C.
With GTCCAGGGAAACTTGGGC (.(((.(....).))).), in series [1], the folding enthalpy is -29 kcal/mol. Besides, the Tm in series [2] stood at 34.7 °C.
The like results for GGCACGGCGAAAGCCGCC (((..(((....)))))) were, in that order, -8.23 kcal/mol and 44.6 °C.
The like results for GATCTGTTAACAGATC ((((((....)))))) were, in that order, -39.8 kcal/mol and 54.7 °C.
Turning to GTTGGCGGAAACGCTGAC ((..(((....)))..)), the folding enthalpy in series [1] is -16.8 kcal/mol. The Tm in series [2] turned out to be 45 °C.
The like results for GATCATGGTATGATC ((((((...)))))) were, in that order, -36.3 kcal/mol and 48.9 °C.
The matching figures for GATCAGGAATCTGATC ((((((....)))))): -41.8 kcal/mol and 54.8 °C.
The matching figures for GTTGACGGAAACGTTAAC (((.(((....))).))): -27 kcal/mol and 47.1 °C.
As for GAAGTGCGAAAGCAGTTC (((.(((....))).))), the folding enthalpy in series [1] is -33.5 kcal/mol. Besides, the Tm in series [2] turned out to be 57.5 °C.
The matching figures for GTGGCAGGAAACTGCCGC (.(((((....))))).): -18.3 kcal/mol and 61.1 °C.
On to GTTGTCGAAAGACGGAAC ((((((....)))..))), for which the folding enthalpy in series [1] is -10.3 kcal/mol. Further, the Tm in series [2] was 31.3 °C.
The like results for GCCGTGCGAAAGCCAGGC (((..((....))..))) were, in that order, -23.9 kcal/mol and 62.8 °C.
The like results for GTCCCACGAAAGTGGAC (((.(((....)))))) were, in that order, -13.1 kcal/mol and 49.9 °C.
On to GGTGACGGAAACGTCATC (.(((((....))))).), for which, in series [1], the folding enthalpy was -38.2 kcal/mol. Besides, in series [2], the Tm stood at 54.1 °C.
The like results for GAGTTCCGAAAGGACTC (((.(((....)))))) were, in that order, -22.1 kcal/mol and 49.2 °C.
On to GATCTTGTTTAAGATC ((((((....)))))), for which, in series [1], the folding enthalpy was -32.1 kcal/mol. The Tm in series [2] is 45.8 °C.
The matching figures for GCGGCATCCGC ((((...)))): -17.9 kcal/mol and 54.8 °C.
The like results for GTAGTAGGAAACTGCTAC ((((.((....)).)))) were, in that order, -30.5 kcal/mol and 44.7 °C.
On to GATCCGGACACGGATC ((((((....)))))), for which the folding enthalpy in series [1] is -43.2 kcal/mol. Also, in series [2], the Tm was determined as 66 °C.
Regarding GATCATCAAGATGATC ((((((....)))))), in series [1], the folding enthalpy is -40.4 kcal/mol. Also, the Tm in series [2] is 49.8 °C.
The matching figures for CGAAGCCGGAAACGGTCG (((..(((....)))))): -12.6 kcal/mol and 37.8 °C.
The matching figures for GATCCGTGAACGGATC ((((((....)))))): -33.1 kcal/mol and 60.5 °C.
The matching figures for GCTCCCGAAAGGGCTAGC ((((((....)))..))): -12.8 kcal/mol and 38.6 °C.
Take ACATCGAAAGATGT (((((....))))): the folding enthalpy in series [1] was -19.6 kcal/mol. In addition, the Tm in series [2] was determined as 52.6 °C.
The like results for GATCTCAAGTGAGATC ((((((....)))))) were, in that order, -34.5 kcal/mol and 51.5 °C.
The matching figures for GGGCGCGAAAGCGTTCCC ((((((....)))..))): -13.7 kcal/mol and 52.3 °C.
The like results for GATCGTACGAACGATC ((((((....)))))) were, in that order, -34.3 kcal/mol and 53.3 °C.
With GCGCTGCGAAAGCCCCGC (((..((....))..))), in series [1], the folding enthalpy was -22.5 kcal/mol. The Tm in series [2] is 41.5 °C.
The matching figures for GCTTACGAAAGTAGGAGC ((((((....)))..))): -25.3 kcal/mol and 35 °C.
The like results for GGCCAGGCGAAAGCCGCC (((..(((....)))))) were, in that order, -13.9 kcal/mol and 58.4 °C.
The matching figures for GTAGGGGCGAAAGCCTAC (((..(((....)))))): -10.8 kcal/mol and 37.9 °C.
Take GCTACCGAAAGGTCTAGC ((((((....)))..))): the folding enthalpy in series [1] was -14.9 kcal/mol. Further, the Tm in series [2] was 36.6 °C.
The matching figures for GGACTCGAAAGAGCTCC ((((((....))).))): -26 kcal/mol and 45 °C.
On to GCCTGTACGAAAGTAGGC (((..(((....)))))), for which the folding enthalpy in series [1] was -29.1 kcal/mol. Moreover, the Tm in series [2] was determined as 48.9 °C.
In the case of GCTTTGCGAAAGCCAAGC ((((.((....)).)))), in series [1], the folding enthalpy was -23 kcal/mol. Also, in series [2], the Tm came to 52.6 °C.
The like results for TTTTCGAAAGAAAA (((((....))))) were, in that order, -15.1 kcal/mol and 37.8 °C.
As for GCCCATCGAAAGATAGGC (((.(((....))).))), in series [1], the folding enthalpy is -30.5 kcal/mol. Moreover, the Tm in series [2] came to 47.2 °C.
The like results for GCTGGTGGAAACACCGGC ((.((((....)))).)) were, in that order, -36.1 kcal/mol and 62.6 °C.
The matching figures for GTCCCTACGAAAGTAGAC (((..(((....)))))): -9.91 kcal/mol and 25.9 °C.
The matching figures for GATCGTGTTCACGATC ((((((....)))))): -44.2 kcal/mol and 58.8 °C.
For GCCTGAACGAAAGTTGGC (((..(((....)))))), the folding enthalpy in series [1] is -23.2 kcal/mol. The Tm in series [2] was 45.5 °C.
As to GGCTAATCGAAAGATGCC (((..(((....)))))), in series [1], the folding enthalpy was -27.2 kcal/mol. Moreover, in series [2], the Tm worked out at 45.2 °C.
On to GCCGCTGCGAAAGCAGGC (((..(((....)))))), for which, in series [1], the folding enthalpy is -9.88 kcal/mol. In addition, the Tm in series [2] was 65.1 °C.
The like results for GCGTTTTGACGC ((((....)))) were, in that order, -25.2 kcal/mol and 55.2 °C.
The matching figures for GCTATGTCGAAAGACAGC (((..(((....)))))): -14 kcal/mol and 41.5 °C.
The like results for GATCCAAATCTGGATC ((((((....)))))) were, in that order, -33.8 kcal/mol and 47.4 °C.
GATCGCTGATGCGATC ((((((....)))))): the folding enthalpy in series [1] is -34.8 kcal/mol. For the same sequence, the Tm in series [2] turned out to be 67.2 °C.
The matching figures for GTACCAGGAAACCGGTAC (((((.(....).))))): -35.7 kcal/mol and 46.9 °C.
Regarding GACCAGGGAAACCTGGTC (((((((....))))))), the folding enthalpy in series [1] is -34.4 kcal/mol. Also, the Tm in series [2] came to 67.5 °C.
The matching figures for GCCTGGCGAAAGCGCGGC (((..((....))..))): -19 kcal/mol and 57.1 °C.
The like results for GTGATTGGAAACAATCAC (((((((....))))))) were, in that order, -46.9 kcal/mol and 58.3 °C.
The like results for GCGTGAGCGAAAGCTCGC (((..(((....)))))) were, in that order, -10.4 kcal/mol and 53 °C.
For the sequence ACTTTGAAAAAAGT (((((....))))), the folding enthalpy in series [1] is -8.08 kcal/mol. Further, the Tm in series [2] is 30.6 °C.
The matching figures for GCCTGGCGAAAGCCCTGC ((..(((....)))..)): -12.2 kcal/mol and 32.6 °C.
The like results for GTCCTGGGAAACCAGGAC (((((((....))))))) were, in that order, -36 kcal/mol and 66.7 °C.
The like results for GCAAGCGAAAGCTTATGC ((((((....)))..))) were, in that order, -14.7 kcal/mol and 39.8 °C.
As to GCTTCCGAAAGGATAGC ((((((....))).))), the folding enthalpy in series [1] is -24.9 kcal/mol. For the same sequence, the Tm in series [2] was 48.7 °C.
The matching figures for GCCACCGGAAACGGCGAC (.(.(((....))).).): -14.2 kcal/mol and 34.7 °C.
The matching figures for GATCCTGGCCAGGATC ((((((....)))))): -47.6 kcal/mol and 61.3 °C.
